Casp6 inh: human caspase-6 inhibitors, primary screen, biochemical, VEID-R110 fluorescence, single point, set 2; inhibition, % at 12.5 µM; P55212; purified caspase-6, Z-VEID-R110 cleavage fluorescence; hit rate 0.53% among 350,000;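 active = mean inhibition across replicates at least about 35%, with every replicate also reaching that limit, limit read from the data; inconclusive = only one of the two criteria met; inactive = neither criterion met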;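 note: 0% = median of neutral control wells and 100% = no fluorescence left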
Target sequence (P55212 24-179 limits assumed): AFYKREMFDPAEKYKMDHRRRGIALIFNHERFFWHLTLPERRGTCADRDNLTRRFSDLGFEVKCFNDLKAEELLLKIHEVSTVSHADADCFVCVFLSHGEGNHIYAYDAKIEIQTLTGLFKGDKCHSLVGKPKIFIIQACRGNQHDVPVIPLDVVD
Target sequence (P55212 194-293 limits assumed): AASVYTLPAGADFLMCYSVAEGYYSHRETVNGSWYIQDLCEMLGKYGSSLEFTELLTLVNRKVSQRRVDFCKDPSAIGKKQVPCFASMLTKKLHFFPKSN
esBAF inh: Bmi1 luciferase reporter increase in mESCs, primary screen, esBAF inhibitor project, mouse ES cells, Bmi1 luciferase knock-in, single point; 24 h; 100% = twice the neutral-well signal; reporter increase, % at 12.5 µM; hit rate 2% among 350,000; AID 602393, 2012; in the data active = activation above about 40%; inconclusive = no clear call, values can overlap the other calls;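 note: 0% = median of the plate's neutral control wells and 100% = double that signal; a rise in the Bmi1 reporter signal indicates esBAF inhibition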
Wnt bcat act: Wnt/beta-catenin pathway activators, primary screen, cell-based, plate reader, single point; Wnt/beta-catenin reporter cell assay, activator; activation, % at 9.35 µM; hit rate 1.2% among 300,000; AID 743398, 2014; in the data active = activation above about 30%, passing the limit was not always enough; inconclusive = no clear call, values can overlap the other calls;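 note: 0% = neutral control wells and 100% = positive control wells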
NSD2 inh: NSD2 histone methyltransferase inhibitors, primary screen, biochemical, AlphaScreen, single concentration, set 2; inhibition, % at 12.5 µM; hit rate 0.54% among 310,000; NSD2 peptide methylation, 120 min; Histone-lysine N-methyltransferase NSD2 (Homo sapiens), O96028; in the data active = inhibition above about 50%
Xi reactivation: activators of inactive X chromosome reactivation, primary screen, imaging, XiGFP fibroblasts, GFP high-content imaging, set 2; XiGFP mouse fibroblasts, % GFP-positive cells imaging, 3 d; cells co-treated with 5-aza-dC sensitizer; scaled so ellipticine positive control = 100%; activation, % at 7.58 µM; hit rate 0.055% among 360,000; AID 743238, 2013;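 active = mean normalized replicate activation at least 10% and every replicate at or above 10%; inconclusive = only one of the two criteria met; inactive = mean below 10% and not all replicates reach 10%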;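 note: 0% = median of on-plate neutral control wells and 100% = ellipticine 6 µM median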
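Assay system: SV40-immortalized XiGFP fibroblast cells, line 68-5-11; buffer or medium: DMEM plus 5-aza-dC sensitizer; compound: one concentration, pinned; timing: compounds 3 days, fix/stain 15 min at room temperature; benchmarks: positive control ellipticine, 6 µM final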
MITF act: activators of MITF-driven TRPM1 promoter reporter, primary screen, cell-based, SK-MEL-5, luciferase, single point; SK-MEL-5 TRPM1-promoter luciferase, 24 h; % of positive control, neutral wells = 0; activation, % at 12.5 µM; hit rate 0.75% among 300,000;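 active = mean activation of at least 80% with every replicate also reaching 80%; inconclusive = mean reaches 80% but some replicate falls short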;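 note: 0% = neutral control wells and 100% = parthenolide positive control wells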
* marks the source's active call; other numbers are inactive results; ? = inconclusive; · = no result given. Sampled rows, rich in hits. Any-hit rate of the full collection: about 3%.

SMILES	Casp6 inh	esBAF inh	Wnt bcat act	NSD2 inh	Xi reactivation	MITF act
COc1cccc(C(=O)NC(=O)Nc2cc(C)on2)c1	-4	56*	11	0	0	105*
O=C(Nc1ccccc1OC(F)F)c1cc2c(s1)CCC2	5	44*	·	1	0	33
O=C(NC1CCCCC1)c1n[nH]c2c1CCCCC2	1	-78	-12	·	0	-90
O=C(C[C@@H]1CC[C@@H]2[C@H](COC[C@H](O)CN2C(=O)Cc2ccccc2)O1)NC1CCCC1	-1	3	·	·	1	·
C[C@H](CO)N1C[C@H](C)[C@@H](CN(C)CC2CC2)Oc2ccc(NC(=O)Cc3ccccc3)cc2C1=O	-2	·	·	·	0	·
CCCn1c(CCC(=O)O)nc2cc(S(=O)(=O)N(CC)CC)ccc21	1	-16	-2	·	0	-2
Cc1ccc(C(=O)Nc2nc(C(C)(C)C)cs2)s1	·	66*	·	-5	·	68
CCCCOC(=O)c1ccc(Nc2ncnc3nc[nH]c23)cc1	-2	48*	13	·	0	78
C[C@H](CO)N1C[C@H](C)[C@H](CN(C)C(=O)[C@H](Cc2ccccc2)N(C)C)OCc2ccccc2-c2c(n(C)c3ccccc23)C1=O	-1	24	·	·	0	·
O=C(NC[C@H]1CC[C@H]2[C@H](CN2Cc2cccc(Cl)c2)O1)C1CCOCC1	1	·	·	·	·	·
CCN(CC)C(=S)SCC(=O)Nc1ccc(F)cc1	·	·	·	1	·	6
COc1ccc(NC(=O)N(C)C[C@H]2OCCCC[C@H](C)Oc3ccc(NC(=O)Nc4cccc5ccccc45)cc3C(=O)N([C@H](C)CO)C[C@H]2C)cc1	·	0	·	·	0	·
C=C1C(=O)C=C[C@]2(C)C[C@@H]3OC(=O)[C@](C)(O)[C@H]3C[C@@H]12	3	9	43*	·	0	-93
O=C(N/N=C/c1cccnc1)c1ccc(O)cc1	0	21	0	1	0	4
O=C1CCN(Cc2ccccc2)CCN1CCOc1ccccc1	2	10	13	·	0	85*
COc1ccc2cc(-c3cccnc3)ncc2c1	-1	33	?	·	2	97*
CCCC(=O)Nc1ccc2c(c1)C(=O)N(C)C[C@H](OC)[C@H](C)CN(Cc1ccncc1)[C@H](C)CO2	·	3	·	·	1	·
COc1ccc(CN(C)C[C@H]2Oc3ccc(NC(=O)Nc4c(C)noc4C)cc3CC(=O)N([C@H](C)CO)C[C@@H]2C)cc1	-3	·	·	·	0	·
O=C(Cc1ccccc1)NC(=S)Nc1ccc2oc(-c3ccccc3F)nc2c1	·	7	·	-1	·	125*
CO[C@@H]1CN(C)C(=O)c2cc(NC(=O)NC(C)C)ccc2OC[C@@H](C)N(Cc2ccc(-c3ccccn3)cc2)C[C@@H]1C	-1	15	·	·	0	·
CCCCCOC(=O)c1[nH]c2c(c1C)C(=O)C(C(=O)OC)C(C)C2 (centres undefined)	·	?	·	·	·	68
Cc1ccnc(NC(=O)c2cccc(NC(=O)c3ccccc3Cl)c2)c1	·	·	·	-1	·	·
C[C@@H]1CN([C@@H](C)CO)C(=O)c2cc(NS(C)(=O)=O)ccc2O[C@H]1CN(C)S(=O)(=O)c1cn(C)cn1	-2	-2	·	·	0	·
Cc1ccc(Nc2nc3c(c(=O)[nH]2)CCCC3)cc1	·	70*	·	-3	·	37
CC(=O)Nc1ccc(/C=N/Nc2nc3ccccc3s2)cc1	-2	-38	57*	-1	0	53
SMILES	Casp6 inh	esBAF inh	Wnt bcat act	NSD2 inh	Xi reactivation	MITF act
CCc1ccc2oc(C(=O)Nc3nonc3C)c(C)c2c1	-3	78*	44*	-1	0	50
Fc1cccc(-c2cc3nc4c(c(N5CCC6(CC5)OCCO6)n3n2)CCCC4)c1	·	52*	·	-3	·	45
CC(=O)Nc1ccc2c(c1)CC(=O)N(C)C[C@@H](C)[C@@H](CN(C)C(C)=O)O2	·	·	·	·	0	·
O=C(N[C@H]1CC[C@@H](CCn2cc(Cc3ccccc3)nn2)O[C@@H]1CO)c1cnccn1	0	-8	·	·	0	·
O=C(Nc1ccc(Cl)cn1)Nc1ccc(Cl)cn1	-1	·	22	-2	0	25
COc1nc(C)ccc1-c1noc(-c2ccncc2)n1	·	20	0	2	·	97*
COc1ccc(CNC(=O)c2ccc3ccccc3n2)cc1	1	82*	1	-3	0	·
Clc1ccc(Cl)c2sc(N3CCOCC3)nc12	·	11	·	-4	·	3
Nc1ccc2nc3c(=O)n(C4CCCCC4)c(=O)[nH]c3nc2c1	0	37	43*	-1	0	79
O=C(N/N=C/c1ccoc1)c1cc(O)cc(O)c1	74*	·	-1	6	0	6
CO[C@H]1CN(C)C(=O)c2ccc(NC(=O)c3ccc4c(c3)OCO4)cc2OC[C@H](C)N(CC2CC2)C[C@H]1C	0	5	·	·	0	·
C(=Cc1c[nH]c2ccccc12)c1ccc2ccccc2n1	-1	-62	5	·	0	-20
COc1nc(Nc2ccc(O)cc2)nc(OC(C(F)(F)F)C(F)(F)F)n1	·	-8	·	0	·	-8
O=C(O)c1ccc(N/N=C/c2cn(Cc3ccccc3F)c3ccccc23)cc1	19	54*	13	·	0	73
O=C(Nc1ccccc1)N1CCCCN2[C@H](CO)[C@@H](c3ccc(C#Cc4ccccn4)cc3)[C@@H]2C1	·	·	·	·	0	·
C[C@H]1CCCCO[C@@H](CN(C)Cc2ccccc2)[C@@H](C)CN([C@@H](C)CO)C(=O)c2cc(NC(=O)c3ccccc3)ccc2O1	·	2	·	·	0	·
COc1cccc(NC(=O)Cc2ccccc2)c1	-3	64*	?	·	0	69
Cn1c2ccccc2c(=O)c2cc(C#Cc3ccccn3)ccc21	-5	2	21	·	0	102*
CCCc1cc(C(=O)NCc2ccccc2)no1	-2	23	5	·	0	·

Compound activity (PubChem)
